Data taken from ChEMBL document CHEMBL3272032, “Antifolate studies. Activities of 40 potential antimalarial compounds against sensitive and chlorguanide triazine resistant strains of folate-requiring bacteria and Escherichia coli” (J Med Chem, 1977).
The source made the active and inactive calls. The calls are words filed in the database; no cut-off is given here.

Legend:
Pediococcus [1] = assay: Antibacterial activity against chlorguanide triazine-resistant Pediococcus cerevisiae ATCC 808 assessed as reduction in growth in presence of 0.001 ug/ml folinic acid; type: functional
Method in brief: (§1)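 Folate-requiring strains grown in medium with folic acid, 0.002 µg/ml for S. faecium and 0.001 µg/ml for L. casei; P. cerevisiae given folinic acid, 0.001 µg/ml. Resistant substrains came from serial transfer in rising chlorguanide triazine, and the most resistant were used. Compounds tested up to 1000 µg/ml, or 100 µg/ml when supply was limited. Growth read as Klett turbidity; IC50 is the µM concentration giving 50% growth inhibition.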

Enterococcus faecium [2] = assay: Antibacterial activity against sensitive Streptococcus faecium ATCC 8043 assessed as reduction in growth; type: functional, organism-based; method in brief: as §1
Lacticaseibacillus casei [3] = assay: Fold increase in resistance, ratio of IC50 for chlorguanide triazine-resistant Lactobacillus casei ATCC 7469 to IC50 for sensitive Lactobacillus casei ATCC 7469; type: functional
Method in brief: (§2)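 Resistant substrains were made by serial transfer in rising concentrations of cycloguanil, and the most resistant isolate of each organism was used. Both strains were assayed turbidimetrically under identical conditions. FIR = IC50 of the resistant strain divided by IC50 of the sensitive parent.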

Enterococcus faecium [4] = assay: Antibacterial activity against chlorguanide triazine-resistant Streptococcus faecium ATCC 8043 assessed as reduction in growth; type: functional, organism-based; method in brief: as §1
Pediococcus [5] = assay: Fold increase in resistance, ratio of IC50 for chlorguanide triazine-resistant Pediococcus cerevisiae ATCC 808 to IC50 for sensitive Pediococcus cerevisiae ATCC 808; type: functional; method in brief: as §2
Lacticaseibacillus casei [6] = assay: Antibacterial activity against sensitive Lactobacillus casei ATCC 7469 assessed as reduction; type: functional, organism-based; method in brief: as §1
Lacticaseibacillus casei [7] = assay: Antibacterial activity against chlorguanide triazine-resistant Lactobacillus casei ATCC 7469 assessed as reduction in growth; type: functional, organism-based; method in brief: as §1
Lacticaseibacillus casei [8] = assay: Antibacterial activity against chlorguanide triazine-resistant Lactobacillus casei ATCC 7469 assessed as reduction in growth in presence of 0.001 ug/ml folic acid; type: functional, organism-based; method in brief: as §1
Escherichia coli [9] = assay: Antibacterial activity against sensitive Escherichia coli ATCC 10536 assessed as reduction in growth; type: functional, organism-based
Method in brief: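 Growth inhibition in Sahyun et al. medium plus 0.6% acid-hydrolyzed casein. Growth read as turbidity on a Klett-Summerson photoelectric colorimeter. IC50 is the micromolar concentration giving 50% growth inhibition. Top concentration was 1000 μg/ml, or 100 μg/ml when compound was limited.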

Enterococcus faecium [10] = assay: Antibacterial activity against sensitive Streptococcus faecium ATCC 8043 assessed as reduction in growth in presence of 0.002 ug/ml folic acid; type: functional, organism-based
Method in brief: (§3)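 Folate-requiring strains in the medium of the earlier assay method. Folic acid was 0.002 μg/ml for S. faecium and 0.001 μg/ml for L. casei. Turbidity read on a Klett-Summerson colorimeter. IC50 is the micromolar concentration reducing growth to 50% of control. Top concentration was 1000 μg/ml, or 100 μg/ml if supply was limited.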

Enterococcus faecium [11] = assay: Antibacterial activity against chlorguanide triazine-resistant Streptococcus faecium ATCC 8043 assessed as reduction in growth in presence of 0.002 ug/ml folic acid; type: functional, organism-based; method in brief: as §1
Plasmodium berghei [12] = assay: Antimalarial activity against Plasmodium berghei infected in sc dosed mouse assessed as active dose required to increase of 100% in mean survival time; type: functional; settings: read-out: MED
Method in brief: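 Mice received a standard blood-induced P. berghei inoculum and were then treated with one subcutaneous dose of compound suspended in peanut oil. The minimum active dose is the lowest dose that raised mean survival time by 100%.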

Plasmodium berghei [13] = assay: Antimalarial activity against Plasmodium berghei infected in sc dosed mouse assessed as dose required to survivors for period of 60 days; type: functional
Method in brief: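 Mice infected with a blood-induced P. berghei inoculum were given one subcutaneous dose in peanut oil. Survivors at 60 days counted as cured. The minimum curative dose is the lowest dose that cured any mouse.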

Enterococcus faecium [14] = assay: Fold increase in resistance, ratio of IC50 for chlorguanide triazine-resistant Streptococcus faecium ATCC 8043 to IC50 for sensitive Streptococcus faecium ATCC 8043; type: functional
Method in brief: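 Resistant S. faecium substrain raised by serial transfer in increasing chlorguanide triazine. IC50 (µM, 50% growth inhibition by turbidity) was found for resistant and parent strains in folic acid (0.002 µg/ml) medium. Fold increase taken as IC50 resistant / IC50 sensitive.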

[15] = Antibacterial activity against sensitive Pediococcus cerevisiae ATCC 808 assessed as reduction; type: functional
Method in brief: (§4)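 P. cerevisiae grown with folinic acid at 0.001 μg/ml in the earlier-described medium. Turbidity read on a Klett-Summerson colorimeter. IC50 is the micromolar concentration reducing growth to 50% of control. Top concentration was 1000 μg/ml, or 100 μg/ml when supply was limited.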

[16] = Antibacterial activity against chlorguanide triazine-resistant Pediococcus cerevisiae ATCC 808 assessed as reduction in growth; type: functional; method in brief: as §1
Pediococcus [17] = assay: Antibacterial activity against sensitive Pediococcus cerevisiae ATCC 808 assessed as reduction in growth in presence of 0.001 ug/ml folinic acid; type: functional; method in brief: as §4
Lacticaseibacillus casei [18] = assay: Antibacterial activity against sensitive Lactobacillus casei ATCC 7469 assessed as reduction in growth in presence of 0.001 ug/ml folic acid; type: functional, organism-based; method in brief: as §3
Escherichia coli [19] = assay: Antibacterial activity against sensitive Escherichia coli ATCC 10536 assessed as reduction in growth in presence of p-aminobenzoic acid; type: functional, organism-based
Method in brief: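 Reversal test. Drug inhibition was challenged with PABA in Sahyun et al. medium plus 0.6% acid-hydrolyzed casein. Growth read as turbidity on a Klett-Summerson colorimeter. Scored as reversal or nonreversal of the drug inhibition.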

Compound	inhibition (Pediococcus [1])	IC50 (Enterococcus faecium [2]) [µM]	Ratio IC50 (Lacticaseibacillus casei [3])	IC50 (Enterococcus faecium [4]) [µM]	Ratio IC50 (Pediococcus [5])	IC50 (Lacticaseibacillus casei [6]) [µM]	IC50 (Lacticaseibacillus casei [7]) [µM]	inhibition (Lacticaseibacillus casei [8])	IC50 (Escherichia coli [9]) [µM]	inhibition (Enterococcus faecium [10])	inhibition (Enterococcus faecium [11])	minimal effective dose (Plasmodium berghei [12]) [mg/kg]	MCD (Plasmodium berghei [13]) [mg/kg]	Ratio IC50 (Enterococcus faecium [14])	IC50 [15] [µM]	IC50 [16] [µM]	inhibition (Pediococcus [17])	inhibition (Lacticaseibacillus casei [18])	inhibition (Escherichia coli [19])
O=C1C(O)=C(CCCCCCCCC2CCCCC2)C(=O)c2ccccc21 [MENOCTONE]	Active	407	0.3	394	0.6	61	19	Active	> 2700	Active	Active	40	160	1	1000	570	Active	Active	
CC(C)c1nc2nc(N)nc(N)c2nc1C(C)C	inactive	0.005	0.16	0.3	7	3.2	0.5	inactive	8.1	inactive	inactive	640	640	60	0.07	0.5	inactive	inactive	Active
Cc1nc(C)c(Cl)c(O)c1Cl [CLOPIDOL]	Active	3700	0.52	2200	1	1700	885		> 5200	Active	Active	160	>640	0.6	833	1000	Active	Active	
Nc1nc(N)c2cc(SCc3ccc(Cl)cc3)ccc2n1	inactive	0.04	0.2	1	28	0.2	0.04	inactive	2.9	inactive	inactive	320	640	25	0.05	1.4	inactive	inactive	Active
CC1(C)N=C(N)N=C(N)N1c1ccc(Cl)cc1 [CYCLOGUANIL]	inactive	0.017	147	3300	26	16.3	2400	inactive	> 3470	inactive	inactive	20	40	194000	35	900	inactive	inactive	
CC(CNc1nc(Nc2ccc(Cl)c(Cl)c2)nc(C(Cl)(Cl)Cl)n1)N(C)C (centres undefined)	Active	14.2	0.9	14.6	1	5.7	4.9	Active		Active	Active	80	160	1	5.9	7.5	Active	Active	
C=C[C@H]1CN2CC[C@H]1C[C@H]2[C@H](O)c1ccnc2ccc(OC)cc12 [QUININE]	Active	> 2500	1	> 2500	1	980	1200		1300			640	>640		780	850	Active	Active	
Nc1nc(N)c2cc(S(=O)(=O)c3ccc4ccccc4c3)ccc2n1	inactive	0.002	0.23	0.08	25	0.04	0.009	inactive	< 0.2	inactive	inactive	0.63	1.25	40	0.002	0.05	inactive	inactive	Active
N=C(N)NC(=O)Nc1ccc([N+](=O)[O-])cc1	Active	1300	12	2500	2	157	1800	Active	> 4480	Active	Active	640	640	2	83	197	Active	Active	
C/C(=C\C(=N\NC(=N)N)c1ccccc1)c1ccccc1	Active	11	1	60	0.5	48	41	Active	51	inactive		160	>640	6	25	13	Active	Active	Active
Clc1ccc(Nc2nc(NCCCN3CCCC3)c3ccccc3n2)cc1Cl	Active	32	0.6	22	2	10	5.7		10	Active				0.7	3.5	7.9	Active	Active	Active
CN1CCCCC1CNc1nc(-c2ccc(Cl)c(Cl)c2)nc(C(Cl)(Cl)Cl)n1 (centres undefined)	Active	132	1.1	128	1	3	3.2	Active		Active	Active	160	320	0.97	4.9	3.8	Active	Active	
